An excerpt weighted towards active compounds, which were near 4% of everything screened.
Mdm2 ligase inh – inhibitors of human Mdm2 E3 ubiquitin ligase; Q00987; cell-based MDM2 ubiquitination luciferase reporter, 2 h; 0 = plate control, 100 = twice control, blank-subtracted; signal enhancement, % at 5 µM; actives 0.11% (n = 210,000); AID 1230;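 active means signal enhancement of 30% or more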;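 further: luminescence tracks abundance of the self-degrading MDM2-luciferase fusion protein; higher signal means inhibition of MDM2 E3 ligase activity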
Target sequence (Q00987 whole entry, looked up, the tested form may be a part): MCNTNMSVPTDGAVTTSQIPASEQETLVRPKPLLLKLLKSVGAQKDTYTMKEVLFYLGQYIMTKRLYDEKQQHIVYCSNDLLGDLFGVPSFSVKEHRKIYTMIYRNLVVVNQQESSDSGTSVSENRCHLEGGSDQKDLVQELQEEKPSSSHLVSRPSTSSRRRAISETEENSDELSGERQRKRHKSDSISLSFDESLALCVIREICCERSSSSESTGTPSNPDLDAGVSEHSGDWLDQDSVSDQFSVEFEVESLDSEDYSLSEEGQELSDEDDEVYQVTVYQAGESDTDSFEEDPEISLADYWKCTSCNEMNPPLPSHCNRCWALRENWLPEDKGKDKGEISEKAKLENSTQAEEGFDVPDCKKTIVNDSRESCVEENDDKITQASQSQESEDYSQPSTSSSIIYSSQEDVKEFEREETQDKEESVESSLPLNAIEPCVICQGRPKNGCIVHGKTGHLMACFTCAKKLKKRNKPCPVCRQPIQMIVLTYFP
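System: stable MDM2–luciferase fusion reporter cells / Input: 2000 cells seeded into each well / Schedule: 4 h settle plus 2 h compound, 37 °C / Compound: single-point 5 µM / Buffer or medium: cells held in DMEM / Benchmarks: control and blank well means / Evaluation: percent signal gain over controls, blank-subtracted / Measured by: luciferase luminescence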
CHOP inhibitor – CHOP inhibition in unfolded protein response; CHO-K1 CHOP-promoter luciferase, tunicamycin-induced, 15-18 h; inhibition, % at 10 µM; actives 3.8% (n = 220,000); AID 2732;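 active means compounds that reduced the stress-induced luciferase reporter signal by more than about 70% of percent inhibition, limit read from the data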;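 further: 0% = tunicamycin plus vehicle and 100% = wells without tunicamycin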
Hsp70 act – Hsp70 transcriptional activation, primary screen. activation, % at 10 µM. HeLa Hsp70 promoter luciferase reporter, luminescence; scaled: vehicle 0, proteasome-inhibitor control 100%. actives 0.04% (n = 200,000);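 active means activation above the mean across all tested compounds plus 3 SD, cutoff set per campaign, cut at about 5.5% in these data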;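 further: 100% = MG132 at 30 µM as the positive control and 0% = DMSO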
S1P3 antag – antagonists of human S1P3 receptor. Q99500. CHO S1P3 NFAT-BLA reporter, FRET fluorescence, antagonist mode. inhibition, % at 4.98 µM. actives 0.27% (n = 170,000). AID 485;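 active means inhibition above the plate cutoff, the mean inhibition of test wells on that plate plus 3 SD, cut at about 28% in these data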;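 further: cells challenged with S1P at its EC80 of 0.8 µM; blue over green emission ratio from cleaved BLA substrate after 4 h stimulation; 0% = S1P-stimulated wells and 100% = unstimulated DMSO-only wells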
An asterisk follows results filed as active; . = no result shown; ! = repeats disagree.

SMILES	Mdm2 ligase inh	CHOP inhibitor	Hsp70 act	S1P3 antag
CCCOc1ccc(NC(=O)CC2C(=O)N(CC)C(=S)N2CCCN2CCN(Cc3ccccc3)CC2)cc1 (stereo unspecified)	0.6	92.3*	0.0	4.1
O=[N+]([O-])c1ccc(NCCCNS(=O)(=O)c2ccccc2)cc1	-4.4	17.8	-0.1	7.0
CCN1CCN(C(=S)Nc2ccc([N+](=O)[O-])cc2)CC1	-9.5	-16.5	-0.5	.
O=C(Nc1nc(-c2ccccc2)cs1)c1cccc([N+](=O)[O-])c1	-12.9	-9.7	-0.2	.
Cc1cccc(OCCCC(=O)Nc2nccs2)c1C	.	42.2	.	-9.4
COc1cc(S(=O)(=O)Nc2ccccc2C)ccc1Cl	-17.1	-9.9	0.0	-3.7
CCOC(=O)c1cc(-c2ccccc2)sc1NC(=O)C(C)OC(=O)c1cccnc1OCC (stereo unspecified)	0.8	3.0	-0.3	0.3
Cc1ccc(-c2noc(COc3ccccc3C)n2)cc1	-3.9	89.7*	0.1	-6.2
O=C(Cc1cccc2ccccc12)N/N=C/c1ccncc1	-1.0	15.2	-0.5	-12.6
Cc1ccc(Oc2ccc(-c3nc(N)nc(N)n3)cc2)cc1C	-1.4	88.5*	-0.2	.
COc1ccc(/C(C)=N/OC/C(O)=C(\C#N)c2nc3ccccc3[nH]2)c(OC)c1	2.2	95.2*	-0.2	-6.0
CC(C)n1c(SCc2ccc(Cl)cc2)nc2c1c(=O)[nH]c(=O)n2C	1.8	43.1	0.2	14.1
CC1=CC(=NOC(=O)/C=C/c2ccccc2)C=C(C)C1=O	-8.5	20.7	-0.1	.
CCOC(=O)/C=C/C(=O)Nc1ccccc1-c1ccccc1NC(=O)/C=C/C(=O)OCC	38.8*	80.3*	0.1	7.6
COc1ccc(-c2nnc(SCC(=O)Nc3ccccc3)n2C)cc1	-15.2	33.0	-0.2	7.7
O=C(CSc1cccc[n+]1[O-])Nc1ccc2c(c1)OCO2	-15.5	-8.4	0.1	-12.4
O=C(CC1SC(=O)N(Cc2cccc3ccccc23)C1=O)Nc1nccs1 (stereo unspecified)	-27.1	72.9*	0.0	.
CCOc1ccc(-n2c(N)c(-c3nc4ccccc4n3C)c3nc4ccccc4nc32)cc1	-14.0	92.8*	-0.2	6.0
O=C(CSCCNS(=O)(=O)c1ccccc1)Nc1ccccc1	-13.5	73.8*	-0.2	-34.5
O=C(COc1cc(Cl)c(Cl)cc1Cl)Nc1ccncc1	1.1	51.9	-0.3	-7.8
Cc1oc2c(c1C(=O)NCc1cccnc1)C(=O)c1ccccc1C2=O	-4.2	103.5*	-0.4	-11.6
CN1CCCN(C(=O)/C=C/c2ccc(Cl)cc2Cl)CC1	-14.2	-4.6	-0.2	-13.6
Cc1cc(Nc2cccc(F)c2)nc(NCc2ccccc2)n1	-7.8	71.1*	-0.3	19.2
CC(=O)Nc1ccc(NC(=O)c2ccc(NS(=O)(=O)c3cc(C(C)(C)C)cc(C)c3C)cc2)cc1	-1.7	76.4*	-0.2	-16.0
CC(C)[C@H](NC(=O)c1ccccc1)C(=O)OCC(=O)/C=C1/N(C)c2ccccc2C1(C)C	-9.7	70.0*	-0.2	-4.5
SMILES	Mdm2 ligase inh	CHOP inhibitor	Hsp70 act	S1P3 antag
OCCN=C1CCCc2c1[nH]c1ccc(Br)cc21	-10.8	71.8*	-0.5	.
COc1cc2c(cc1OC)C1(CCCC1)C(N)=C2C#N	-11.4	70.0*	-0.3	.
CCc1c(C)[nH]c(C(=O)OCc2ccccc2)c1C	-0.3	78.5*	0.1	-7.7
CCn1c(C)cc(/C=C2\NC(=O)N(CC(=O)Nc3cccc(C)c3)C2=O)c1C	-3.2	80.8*	-0.2	.
CCN(CC)S(=O)(=O)c1ccc(OC)c(NS(=O)(=O)c2cccc(C(=O)O)c2)c1	-17.4	-0.9	0.2	-11.7
Cc1ccc(/C=N/NC(=O)C2(O)c3ccccc3-c3ccccc32)o1	1.0	-8.7	0.0	-14.2
Cc1c(CC(C)(C)C(=O)O)n(Cc2ccc(Cl)cc2)c2ccc(F)cc12	.	-2.9	.	.
Cc1ccc(Cn2cnc3sc4c(c3c2=O)CCC4)c(C)c1	8.6	76.9*	0.1	.
COC(=O)/C(=C\c1ccc([N+](=O)[O-])o1)NC(=O)c1ccccc1	2.8	-10.4	-0.3	.
N#Cc1cc2c(nc1SC1CC(=O)N(c3ccccc3)C1=O)CCC2 (stereo unspecified)	-22.2	83.6*	-0.5	-15.7
CCOc1cc(/C=C2\CCC/C(=C\c3cc(Cl)c(O)c(OCC)c3)C2=O)cc(Cl)c1O	-16.4	92.8*	1.1	.
O=C(NC(=S)Nc1nc(-c2ccccc2)cs1)c1cccs1	-6.5	74.3*	-0.4	-5.4
O=C(CSc1nnc(CNc2cccc(Cl)c2)o1)OC1CCCCC1	-13.9	80.1*	1.0	.
CCN(CC)S(=O)(=O)c1ccc(C)c(NC(=S)N2CCN(Cc3ccc4c(c3)OCO4)CC2)c1	-3.3	45.4	0.1	-2.9
O=C(c1c(F)c(F)c(F)c(F)c1F)N1CCN(c2cccc(C(F)(F)F)c2)CC1	-9.7	81.9*	-0.1	15.1
Cc1ccc(NC2=C(Cl)C(=O)OC2OC(=O)c2ccccc2)c(C)c1 (stereo unspecified)	-10.5	73.7*	-0.2	-8.7
O=C(CC1S/C(=N/N=C/C=C/c2ccccc2)NC1=O)Nc1ccc(C(=O)O)cc1 (stereo unspecified)	-3.3	-3.2	-0.3	-5.4
CC(C)CNS(=O)(=O)c1ccc(CCC(=O)NCCC2=CCCCC2)cc1	-7.0	26.4	-0.3	2.2
Cc1ccc(S(=O)(=O)N2CCC(C(=O)NNC(=O)c3ccc(F)cc3)CC2)cc1	-11.1	8.4	0.0	-1.7
COCCCNC(=O)c1cn(CC(C)C)c(=O)c2c1c1ccccc1n2C	4.8	15.1	-0.2	.
O=C(O)CCCN1C(=O)/C(=C\c2ccco2)SC1=S	-1.1	60.4	-0.3	-0.1
Cc1cc(NC(=O)CCN2C(=O)/C(=C\c3ccccc3Cl)SC2=S)no1	12.5	80.9*	-0.1	-10.1
CCc1ccc(NC(=O)c2cc(-c3ccco3)on2)cc1	-29.1	33.3	-0.4	58.6*
CCC(=O)Nc1cc2nn(-c3ccccc3)nc2cc1Cl	-37.4	79.0*	-0.2	-33.9
CC(OC(=O)CCc1nc2ccccc2c(=O)[nH]1)C(=O)c1ccc(C(C)(C)C)cc1 (stereo unspecified)	-7.9	91.6*	-0.3	-9.0
Cc1ccc2nc(C(Cl)(Cl)Cl)nc(N/N=C/c3ccncc3)c2c1	-5.6	72.1*	-0.2	6.0
C/C(=N\N=C1\NC(=O)C(CC(=O)Nc2ccc(Cl)cc2)S1)c1ccco1 (stereo unspecified)	-2.8	29.0	-0.1	-14.2
O=C1NC(=O)C(c2cn(-c3ccccc3)nc2-c2ccc(F)cc2)N1 (stereo unspecified)	3.9	29.6	0.3	.
CCNS(=O)(=O)c1ccc(C)c(-n2cnnn2)c1C	0.3	-1.4	-0.2	.

From PubChem
